The results in this text go back to ChEMBL document CHEMBL4765243, “Discovery of Novel Bromophenol-Thiosemicarbazone Hybrids as Potent Selective Inhibitors of Poly(ADP-ribose) Polymerase-1 (PARP-1) for Use in Cancer” (J Med Chem, 2019).

Series [1] deals with SK-OV-3. Nature of the series: Antiproliferative activity against human SK-OV-3 cells assessed as cell growth inhibition incubated for 48 hrs by MTT assay. In kind it is functional, cell-based. The note with it: SK-OV-3, 48 h. In outline:
(§1)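 Cells seeded in 96-well plates and exposed to compounds for 48 h; viability read by MTT. Each experiment repeated three times. SK-OV-3 grown in McCOY's 5A, Bel-7402 and HL-7702 in RPMI-1640, HepG2 in DMEM, Caco-2 in MEM.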

Series [2] has as its system L02. The series is described as follows: Cytotoxicity against human HL7702 cells assessed as cell growth inhibition incubated for 48 hrs by MTT assay. In kind it is cell-based. The note with it: L02, 48 h. In outline: as §1
The subject of series [3] is Caco-2. Nature of the series: Antiproliferative activity against human Caco-2 cells assessed as cell growth inhibition incubated for 48 hrs by MTT assay. Format: functional, cell-based. The note with it: Caco-2, 48 h. In outline:
as §1

Series [4] addresses T1, Poly [ADP-ribose] polymerase 1 (Homo sapiens, UniProt P09874). The note with it: dose 100.0 nM, time 30.0 min.
A short description of series [5]: Cytotoxicity against human HL7702 cells assessed as cell growth inhibition at 20 uM incubated for 48 hrs by MTT assay relative to control. The note with it: HL7702 (L02) cells. Format: cell-based.
Series [6] is described as follows: Selectivity index, ratio of IC50 for inhibition of human recombinant N-terminal GST-tagged PARP-2 to IC50 for inhibition of human recombinant GST-tagged PARP-1.
In series [7] the test system is Bel-7402. The series is described as follows: Antiproliferative activity against human Bel-7402 cells assessed as cell growth inhibition at 20 uM incubated for 48 hrs by MTT assay relative to control. In kind it is functional.
Series [8] deals with Poly [ADP-ribose] polymerase 2 (Homo sapiens, UniProt Q9UGN5). Nature of the series: Inhibition of human recombinant N-terminal GST-tagged PARP-2 expressed in Baculovirus infected Sf9 cells assessed as reduction in NAD+-dependent ADP ribosylation using histone mixture (H2A and H2B) as substrate in presence of activated DNA incubated for 30 mins by chemiluminescence assay.
Series [9] relates to Caco-2. Nature of the series: Antiproliferative activity against human Caco-2 cells assessed as cell growth inhibition at 20 uM incubated for 48 hrs by MTT assay relative to control. Format: functional.
The test system of series [10] is SK-OV-3. Nature of the series: Antiproliferative activity against human SK-OV-3 cells assessed as cell growth inhibition at 20 uM incubated for 48 hrs by MTT assay relative to control. In kind it is functional.
Series [11] concerns HepG2. The series is described as follows: Antiproliferative activity against human HepG2 cells assessed as cell growth inhibition incubated for 48 hrs by MTT assay. The note with it: HepG2, 48 h. Format: functional, cell-based. Put shortly: as §1
Series [12] relates to Bel-7402. The series is described as follows: Antiproliferative activity against human Bel-7402 cells assessed as cell growth inhibition incubated for 48 hrs by MTT assay. Format: functional, cell-based. The note with it: Bel-7402, 48 h. Put shortly:
as §1

Series [13] concerns the target T1, Poly [ADP-ribose] polymerase 1. Nature of the series: Inhibition of human recombinant GST-tagged PARP-1 expressed in Escherichia coli assessed as reduction in NAD+-dependent ADP ribosylation incubated for 30 mins in presence and NAD by resazurin dye based fluorescence analysis.
Series [14] deals with HepG2. The series is described as follows: Antiproliferative activity against human HepG2 cells assessed as cell growth inhibition at 20 uM incubated for 48 hrs by MTT assay relative to control. Format: functional.
Series [15] is described as follows: Toxicity in Balb/c nude mouse xenografted with human SKOV3 cells assessed as change in body weight at 25 mg/kg, po for 21 days and measured every third day. The note with it: in vivo, 504 h, time 21 day. In kind it is organism-based. Put shortly: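 Female BALB/c nu/nu mice, 6-8 weeks old, kept under SPF conditions. Each received 5×10^6 SK-OV-3 cells s.c. At 80–120 mm3 tumour volume, mice were split into four groups (n=6). […] Caliper measurement every three days; volume = X × (Y2/2).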

Structures are written as SMILES. Where only a bound is given, the exact number is not on record here.

T1 sequence (P09874 whole entry): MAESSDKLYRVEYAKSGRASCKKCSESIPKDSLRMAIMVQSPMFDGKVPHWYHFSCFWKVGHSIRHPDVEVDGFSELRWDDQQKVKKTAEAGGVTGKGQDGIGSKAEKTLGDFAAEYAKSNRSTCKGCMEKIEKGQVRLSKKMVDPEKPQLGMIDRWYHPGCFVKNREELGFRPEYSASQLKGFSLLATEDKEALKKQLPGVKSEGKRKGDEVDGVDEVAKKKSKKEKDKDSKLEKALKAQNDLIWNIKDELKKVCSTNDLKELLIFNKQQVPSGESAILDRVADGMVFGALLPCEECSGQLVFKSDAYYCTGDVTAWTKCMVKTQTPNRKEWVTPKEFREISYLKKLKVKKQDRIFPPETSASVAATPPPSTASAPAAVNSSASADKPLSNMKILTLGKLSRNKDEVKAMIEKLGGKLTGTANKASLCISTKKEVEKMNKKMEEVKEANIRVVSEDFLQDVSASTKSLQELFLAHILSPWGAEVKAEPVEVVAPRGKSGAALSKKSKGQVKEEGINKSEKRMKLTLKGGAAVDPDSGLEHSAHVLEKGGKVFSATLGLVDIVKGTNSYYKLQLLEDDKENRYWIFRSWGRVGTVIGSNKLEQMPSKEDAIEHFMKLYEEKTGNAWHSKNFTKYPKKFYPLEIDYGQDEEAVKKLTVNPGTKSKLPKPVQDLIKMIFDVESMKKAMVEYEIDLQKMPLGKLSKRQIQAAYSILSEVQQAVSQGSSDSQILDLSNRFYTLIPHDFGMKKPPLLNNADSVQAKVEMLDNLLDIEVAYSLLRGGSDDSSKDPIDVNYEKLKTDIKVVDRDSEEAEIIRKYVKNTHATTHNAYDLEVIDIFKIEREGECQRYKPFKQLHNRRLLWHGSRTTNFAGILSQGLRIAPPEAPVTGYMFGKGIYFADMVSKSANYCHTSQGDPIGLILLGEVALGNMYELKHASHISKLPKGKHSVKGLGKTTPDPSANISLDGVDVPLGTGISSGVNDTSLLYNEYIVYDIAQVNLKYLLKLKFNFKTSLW
Sequence of Poly [ADP-ribose] polymerase 2 (Q9UGN5 whole entry): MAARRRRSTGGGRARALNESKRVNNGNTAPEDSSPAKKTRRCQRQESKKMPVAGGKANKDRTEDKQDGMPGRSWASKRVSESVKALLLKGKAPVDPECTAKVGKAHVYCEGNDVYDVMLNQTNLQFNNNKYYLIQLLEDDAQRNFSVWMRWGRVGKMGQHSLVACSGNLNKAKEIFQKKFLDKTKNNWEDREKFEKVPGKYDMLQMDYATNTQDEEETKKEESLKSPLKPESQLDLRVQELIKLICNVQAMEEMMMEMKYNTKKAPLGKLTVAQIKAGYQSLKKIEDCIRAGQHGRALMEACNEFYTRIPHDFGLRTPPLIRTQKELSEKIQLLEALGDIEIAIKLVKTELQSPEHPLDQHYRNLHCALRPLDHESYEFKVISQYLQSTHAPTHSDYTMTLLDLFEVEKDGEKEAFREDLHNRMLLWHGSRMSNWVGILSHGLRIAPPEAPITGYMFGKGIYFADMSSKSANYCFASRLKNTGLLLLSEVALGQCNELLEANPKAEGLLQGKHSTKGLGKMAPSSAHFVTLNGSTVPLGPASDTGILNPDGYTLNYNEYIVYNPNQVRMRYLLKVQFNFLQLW

In the case of `CCOC(=O)c1ccc(NC(=S)N/N=C/c2cc(OC)c(OC)c(Br)c2Br)cc1`, the IC50 in [1] was 15.6 µM; in series [2], 9.96 µM; in series [3] it was 11.3 µM; in series [8], greater than 1 µM; in series [11], 10.5 µM; in series [12], 6.89 µM. Besides, in series [13], the IC50 came to 0.0583 µM. In [4], this compound showed an inhibition of 72.2%. For the same compound, the inhibition at 48 h, 20 µM in series [5] was found to be 97.7%. Further, the Ratio IC50 in series [6] was greater than 17.2. Besides, the inhibition at 20 µM in series [7] was 71.9%; in series [9], 76.5%; in series [10], 70%; in series [14], 73%.
In [4], `COc1cc(/C=N/NC(N)=S)c(Br)c(Br)c1O` yielded an inhibition of 61%. Moreover, in series [5], the inhibition at 48 h, 20 µM was less than 0%. In addition, in series [6], the Ratio IC50 was greater than 3.94. Moreover, the inhibition at 20 µM in series [7] was 44.8%; in series [9], 24.9%; in series [10], 28%; in series [14], 50.8%. Also, the figures for the IC50 in [8] and in [13] were greater than 1 µM and 0.254 µM, respectively.
Regarding `CCOC(=O)c1ccc(NC(=S)N/N=C/c2cc(Br)c(OC)c(OC)c2)cc1`, the IC50 in series [1] came out at 13.7 µM; in series [2], 8.8 µM; in series [3] it was 13.7 µM; in [11], 8.55 µM; in series [12] it was 9.87 µM. Further, the inhibition in series [4] stood at 43.7%. Further, the inhibition at 48 h, 20 µM in [5] came to 84%. Besides, the inhibition at 20 µM was determined as 39.4% in series [7], 55.5% in series [9], 60.4% in series [10] and 59.3% in series [14].
`O=C(c1cc(Cc2n[nH]c(=O)c3ccccc23)ccc1F)N1CCN(C(=O)C2CC2)CC1` [OLAPARIB]: the IC50 in series [1] was 3.15 µM; in series [2], 25.8 µM; in series [3] it was 65.5 µM; in series [11], 42.4 µM; in [12], 35.5 µM. The Activity entry in [15] is given as “Non-Toxic”.
Turning to `COc1cc(/C=N/NC(=S)Nc2ccccc2)c(Br)c(Br)c1OC`, the IC50 in series [1] is 9.25 µM; in series [2], 22.6 µM; in series [3], 9.97 µM; in series [11], 25.7 µM; in series [12], 30.2 µM. The compound also came in with an inhibition in series [4] of 43.8%. In addition, the inhibition at 48 h, 20 µM in [5] was determined as 86.4%. The inhibition at 20 µM was determined as 50.3% in [7], 14.2% in series [9], 90.4% in series [10] and 54.6% in series [14].
For the compound `COc1cc(/C=N/NC(=S)NCCCN2CCOCC2)c(Br)c(Br)c1OC`, the half-inhibitory concentration (IC50) was 18.2 µM in series [1]; 28.9 µM in series [2]; 15.9 µM in [3]; greater than 1 µM in series [8]; 26.3 µM in series [11]; 24 µM in series [12]. Also, the IC50 in series [13] was found to be 0.186 µM. In series [4], the inhibition came to 51.5%. Moreover, in series [5], the inhibition at 48 h, 20 µM came to 51%. In addition, the Ratio IC50 in series [6] is greater than 5.37. Besides, the inhibition at 20 µM is 89.7% in series [7], 45.9% in [9], 71.5% in [10] and 40.2% in [14].
As to `NC(=S)N/N=C/c1cc(O)c(O)c(Br)c1Br`, the IC50 in [1] was found to be 19.2 µM; in series [2], 13.5 µM; in series [3], 16.4 µM; in series [11], 16 µM; in series [12] it was 19.6 µM. In series [4], this compound gave an inhibition of 37.1%. Besides, the inhibition at 48 h, 20 µM in series [5] was 82.9%. Besides, the inhibition at 20 µM in series [7] turned out to be 69.3%; in series [9], 53.6%; in [10] it was 60.7%; in [14], 65.8%.
